Compound activity: PubChem, several laboratories
EP2 antag – blocks the human prostaglandin E2 receptor EP2. AID 1422. C6 glioma cells expressing human EP2, cAMP TR-FRET; cells stimulated with saturating PGE2. P43116. 260,000 tested, 0.52% active. inhibition, % at 25 µM;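 active means percent inhibition above 40 after rounding to a whole number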;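 further: rat C6 glioma host cells with rolipram phosphodiesterase inhibitor present; the protocol text gives 20 µM as final concentration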
Target sequence (P43116 whole entry, looked up): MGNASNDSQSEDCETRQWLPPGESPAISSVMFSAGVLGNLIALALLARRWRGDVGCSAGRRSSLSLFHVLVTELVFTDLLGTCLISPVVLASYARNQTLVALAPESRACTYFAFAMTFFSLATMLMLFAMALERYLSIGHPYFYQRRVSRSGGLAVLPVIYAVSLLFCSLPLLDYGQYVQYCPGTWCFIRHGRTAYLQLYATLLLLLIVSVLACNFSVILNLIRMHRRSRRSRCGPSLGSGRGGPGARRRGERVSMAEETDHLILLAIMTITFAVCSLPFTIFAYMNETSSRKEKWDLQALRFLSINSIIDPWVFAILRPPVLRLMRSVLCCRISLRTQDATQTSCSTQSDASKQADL
Hsp70 act – Hsp70 transcriptional activation, primary screen; 200,000 tested, 0.04% active; HeLa Hsp70 promoter luciferase reporter, luminescence; scaled: vehicle 0, proteasome-inhibitor control 100%; activation, % at 10 µM; AID 1203;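 active means activation above the mean across all tested compounds plus 3 SD, cutoff set per campaign, cut at about 5.5% in these data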
EP2 modulator – modulates human prostaglandin E2 receptor EP2 signaling. EP2-expressing cells, cAMP HTRF FRET, PGE2 co-stimulation. induction, % at 25 µM. AID 940. 260,000 tested, 0.83% active. P43116;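 active means compounds whose cAMP rise, as percent of the full-agonist control response, exceeds 60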;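 further: rat C6 glioma line stably carrying human EP2 under a CMV promoter; the protocol text gives 20 µM as final concentration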
Dynein transport – blocks dynein driven cargo transport along microtubules. 3617.4 mouse cells, GR-EGFP nuclear translocation imaging; test concentration mostly 20 µM; stimulated with dexamethasone, 1 µM; hits give low values. z-score, hits read low. 220,000 tested, 0.47% active. AID 1381;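 active means plate z-score of nuclear minus cytoplasmic receptor signal below a set negative limit, without overly bright fluorescence or cell loss, cut at about -3.5 in these data, passing the limit was not always enough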;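 further: z-score of nuclear minus cytoplasmic ring GR-EGFP intensity difference per well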
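Buffer or medium: tetracycline-free induction medium containing charcoal-stripped FBS / Reagent: dexamethasone agonist, 1.0 µM final, for 30 min / Technique: automated 10x imaging of fixed Hoechst-stained cells / Times: induction 48 h, compound 1 h, agonist 30 min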
EP2 cAMP induct – human EP2 receptor cAMP induction, negative in counter-screens; shares compounds with EP2 modulator; C6 glioma EP2 cells, cAMP HTRF induction; plus low (about EC15) PGE2 agonist; calls only at 20 µM (by protocol); 1,300 tested, 47% active; AID 1080;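 active means cAMP induction above 50% in the main assay while under 30% in all four parallel counter assays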;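 further: rat C6 glioma cells stably expressing human EP2 receptor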
Each line names hits and unclear results; the compound was inactive in the other large screens (follow-up assays come after a bar, where shown); ! = not confirmed by another sample. Compounds with a hit are over-represented: about 1.7% of the library has one in this group of screens.

O=C1/C(=C/c2cccnc2)SC(=NCc2ccccc2)N1Cc1ccccc1	EP2 modulator 66 | EP2 cAMP induct active
CC(NC(=O)Nc1ccccc1)C(c1ccccc1)N1CCOCC1 (configuration not stated)	none
COc1ccc(N=Cc2cc(Cc3ccccc3Cl)cc([N+](=O)[O-])c2O)cc1OC	EP2 modulator 72 | EP2 cAMP induct active
CNc1ncc(C(=O)c2ccc(-c3ccccc3)cc2)s1	none (no result: Hsp70 act)
COc1ccc(C2=NN(C(=O)c3cccs3)C(c3ccc(OC)cc3)C2)cc1 (configuration not stated)	none
Nc1c(C(=O)NCc2ccccc2)c2nc3ccccc3nc2n1CCCN1CCOCC1	EP2 modulator 77 | EP2 cAMP induct inactive
Cc1ccc(C(=O)c2cnc3ccccc3c2-c2ccccc2)cc1	EP2 modulator 92 | EP2 cAMP induct active
CCCCC(CC)CN1CN(CC(CC)CCCC)CC(C)(N)C1 (configuration not stated)	none (no result: Hsp70 act, Dynein transport) | EP2 cAMP induct inactive
CC(C)Cc1cc(C(=O)N2CCC(c3ncncc3-c3ccncc3)CC2)no1	none (no result: EP2 antag, Hsp70 act, Dynein transport)
Cc1cccc(Cn2c(Cc3ccccc3)nc3ccccc32)c1	EP2 modulator 93 | EP2 cAMP induct active
Cc1noc2ncnc(Sc3c(Cl)cccc3Cl)c12	EP2 modulator 66 | EP2 cAMP induct inactive
Cn1c(=O)c2c(nc(SCC(=O)NNC(=O)C3CCCCC3)n2C)n(C)c1=O	none (no result: Hsp70 act, Dynein transport)
COc1cc(NC(=O)c2cnn3c(C(F)F)cc(C4CC4)nc23)c(OC)cc1Cl	none
Cc1cc(C)c(C)c(Cn2c(CO)nc3ccccc32)c1C	EP2 modulator 80 | EP2 cAMP induct active
C#CCOC(=O)c1ccc(-c2ccc(/C=C3\C(=O)N(c4ccc(S(N)(=O)=O)cc4)N=C3C)o2)cc1	none (no result: Hsp70 act, Dynein transport)
COC(=O)CSc1nnc(-c2ccccc2Br)o1	none (no result: Hsp70 act, Dynein transport)
S=c1[nH]nc(C23CC4CC(CC(C4)C2)C3)n1Cc1ccco1	EP2 modulator 73 | EP2 cAMP induct active
O=c1c2c(-c3cccs3)csc2ncn1-n1cccc1	none
Cc1cc(C)c(S(=O)(=O)O)c(C)n1	EP2 modulator 77 | EP2 cAMP induct inactive
COc1cccc(C2c3[nH]c4ccccc4c3CCN2Cc2cnc(C)s2)c1OC (configuration not stated)	none
O=C(CCCSc1nc(-c2ccco2)cc(C(F)(F)F)n1)Nn1cnnc1	none (no result: Hsp70 act, Dynein transport)
O=c1c(O)c(-c2ccccc2)oc2ccc3occc3c12	EP2 modulator 74 (no result: Hsp70 act, Dynein transport) | EP2 cAMP induct active
CCNC(=O)C(=O)NCCN1CCOCC1	none (no result: Hsp70 act, Dynein transport)
Brc1ccccc1Cn1c(-c2cscn2)nc2ccccc21	EP2 modulator 80 | EP2 cAMP induct active
S=c1[nH]nc(C2CC2)n1Cc1ccccc1	none
Cn1cc(C2=C(c3ccc(Cl)cc3Cl)C(=O)NC2=O)c2ccccc21	EP2 modulator 75 (no result: Hsp70 act, Dynein transport) | EP2 cAMP induct active
CCC(CN1CCOCC1)NC(=O)Cc1sc(C)nc1-c1cc(C)ccc1C (configuration not stated)	none (no result: Hsp70 act, Dynein transport)
O=C(O)CC1CCS(=O)(=O)C1 (configuration not stated)	none
CCCn1c(SCC(=O)OCC)nc2c1c(=O)n(C)c(=O)n2C	none (no result: Hsp70 act, Dynein transport)
Cc1cc(NC(=O)C2=C(O)c3ccccc3S(=O)(=O)N2C)no1	EP2 modulator 69! | EP2 cAMP induct inactive
CCN(CC)C(=O)c1sc2nc(N3CCOCC3)c3c(c2c1N)CC(C)(C)OC3	none (no result: Hsp70 act, Dynein transport)
COc1ccc(Cl)cc1-n1c(C)ccc1C	EP2 modulator 69 | EP2 cAMP induct inactive
COc1ccccc1NC(=O)c1c(C)oc2c1CCCC2	EP2 modulator 79 | EP2 cAMP induct inactive
CCOC(=O)C1=C(CC)Nc2ccccc2N=C1NC(=O)c1oc2ccccc2c1C	EP2 modulator 69 | EP2 cAMP induct inactive
O=C1c2ccsc2SCCN1Cc1ccc(Cl)cc1	none
O=C(CSc1nc(-c2ccco2)cc(C(F)(F)F)n1)Nc1cccc(Cl)c1	none (no result: Hsp70 act, Dynein transport)
Cc1ccc(-c2cc(C(F)F)n3ncc(C(=O)NCCCn4ccnc4)c3n2)cc1	none (no result: Hsp70 act, Dynein transport)
COc1cc(/C=C2\SC(=S)N(Nc3ncc(C(F)(F)F)cc3Cl)C2=O)ccc1O	EP2 modulator 66 | EP2 cAMP induct inactive
Cc1cccc(/C=N/Nc2cc(N3CCOCC3)nc(N3CCOCC3)n2)c1	EP2 modulator 80 | EP2 cAMP induct active
Cc1ccc(CN(CCCn2ccnc2)Cc2ccccc2F)o1	none (no result: Hsp70 act, Dynein transport)
O=C(O)[C@@H]1[C@H](C(=O)O)[C@@H](C(=O)O)C[C@H]1C(=O)O	EP2 modulator 61 (no result: Hsp70 act, Dynein transport) | EP2 cAMP induct inactive
COC(=O)c1ccccc1NC(=O)c1cnn2c(C(F)F)cc(C3CC3)nc12	EP2 modulator 76 | EP2 cAMP induct inactive
COc1cc(OC)c(C(C)=O)c(O)c1C	none (no result: Hsp70 act, Dynein transport)
Cc1ccc(C)c(NC(=O)c2sc3nc(C)cc(C)c3c2N)c1	none (no result: Hsp70 act, Dynein transport)
Cn1c(CN2CCOCC2)nnc1SCC(=O)NCc1ccccc1	none (no result: Hsp70 act, Dynein transport)
COCCSc1nnc(NC(=O)c2cc(OC)cc(OC)c2)s1	none (no result: Hsp70 act, Dynein transport)
S=c1[nH]nc(-c2ccc(Br)o2)n1Cc1ccccc1	EP2 modulator 62 | EP2 cAMP induct inactive
O=c1sc(=O)c2sc3c(=O)sc(=O)c3sc12	none (no result: Hsp70 act, Dynein transport)
CNc1nc(-c2ccc(OC)cc2)c(-c2ccc(OC)cc2)s1	none
Fc1ccc(-c2cc(-c3ccccc3)nc(-n3cccn3)n2)cc1	none | EP2 cAMP induct active
CC(=O)OCC(=O)[C@@]12OC(C)(C)O[C@@H]1C[C@H]1[C@H]3CC=C4C[C@@H](O)CC[C@]4(C)[C@@H]3CC[C@@]12C	EP2 antag 40 (no result: Hsp70 act, Dynein transport) | EP2 cAMP induct inactive
Nc1c(C(=O)NCc2ccc(F)cc2)c2nc3ccccc3nc2n1CCCN1CCOCC1	none
C[C@H](C(=O)c1ccccc1)[C@@H](c1ccccc1)N1CCOCC1	none (no result: Hsp70 act, Dynein transport) | EP2 cAMP induct active
OC(COc1ccccc1)Cn1c2ccccc2c2ccccc21 (configuration not stated)	EP2 modulator 71 | EP2 cAMP induct active
O=C(Nc1cc(C(F)(F)F)ccc1-n1cncn1)c1ccc(-c2ccccc2)cc1	EP2 modulator 66 | EP2 cAMP induct active
CCN(CC)C(=O)CSc1nnc(-c2cc(C)cc(C)c2)o1	none (no result: Hsp70 act, Dynein transport)
CC(C)c1ccc(/C=N/Nc2cc(N3CCOCC3)nc(N3CCOCC3)n2)cc1	EP2 modulator 96 | EP2 cAMP induct active
O=C(NCCO)C(=O)NCC1OCCc2ccccc21 (configuration not stated)	none (no result: Hsp70 act, Dynein transport)
CC1(C)O[C@@H]2CC3C4CCC5=CC(=O)CCC5(C)C4(F)C(O)CC3(C)[C@]2(C(=O)CCl)O1 (some centres not stated)	none (no result: Hsp70 act, Dynein transport)
